Only some compounds are listed: those with a hit (about 3% of all), similar ones and a draw of the others.
S1P3 agonist: activates the human S1P3 receptor; S1P3 NFAT-BLA reporter cells, agonism, FRET ratio; relative to 1 µM S1P, basal subtracted; activation, % at 4.5 µM; 60,000 tested, 0.1% active; AID 373;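 active = activation above the screen-wide mean plus 3 SD, cut at about 4.5% in these data, passing the limit was not always enough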
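Assay system: stable CHO line with human S1P3, Gα16, NFAT-BLA reporter; Detection: FRET β-lactamase substrate fluorescence, excitation 405 nm, 460/535 nm emission ratio, background-subtracted; Read-out: percent activation versus median 1 µM S1P response, basal-subtracted, per plate; Incubation: cells plated overnight, compound 4 h 37 °C, substrate 2 h RT.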
5HT1a antag: blocks the human serotonin 5-HT1a receptor. inhibition, % at 10 µM. P08908. AID 612. CHO 5-HT1a Ga15 NFAT-bla reporter, antagonist mode. 62,000 tested, 0.68% active;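 active = inhibition above the mean of all tested compounds plus 3 SD, cut at about 43% in these data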;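 note: receptor stimulated by 5-CT agonist at 100 nM near EC80; beta-lactamase reporter measured by ratiometric fluorescence of a cleavable substrate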
Target sequence (P08908 whole entry, looked up): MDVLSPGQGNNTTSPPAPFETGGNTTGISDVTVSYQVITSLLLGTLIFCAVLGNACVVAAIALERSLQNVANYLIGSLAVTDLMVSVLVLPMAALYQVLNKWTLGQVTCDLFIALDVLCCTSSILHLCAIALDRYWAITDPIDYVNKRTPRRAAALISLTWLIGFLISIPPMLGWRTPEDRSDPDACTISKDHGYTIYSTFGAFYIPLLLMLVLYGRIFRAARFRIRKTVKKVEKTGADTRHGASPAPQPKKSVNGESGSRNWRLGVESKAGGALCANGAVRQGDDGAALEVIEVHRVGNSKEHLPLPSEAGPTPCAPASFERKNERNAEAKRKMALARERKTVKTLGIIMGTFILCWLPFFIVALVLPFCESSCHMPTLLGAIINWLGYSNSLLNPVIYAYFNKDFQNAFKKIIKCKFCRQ
S1P1 ag pot: agonists and agonism potentiators of human S1P1 receptor; P21453; S1P1 CRE-bla cells, forskolin, beta-lactamase FRET, potentiator mode; S1P1 agonist co-added at EC20, 2 nM; 100% = saturating reference agonist, 0% = basal; activation, % at 9.5 µM; 56,000 tested, 0.57% active; AID 449;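 active = activation above a cutoff set at the mean activation of all tested compounds plus 3 SD, cut at about 54% in these data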;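 note: forskolin at 4 µM as EC80 and the EC20 agonist is SEW2871; 100% = SEW2871 at its EC100 plus forskolin at EC80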
HTR1E agonist: activates the human 5-HT1E serotonin receptor; P28566; 65,000 tested, 0.69% active; CHO 5-HT1E Ga15 NFAT-bla reporter, FRET; 0% DMSO wells, 100% control agonist wells; activation, % at 6 µM;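 active = activation above a set limit, the screen-wide mean activation plus 3 SD, cut at about 8.5% in these data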;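 note: 100% = positive control agonist at 1 µM giving full maximal response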
5HT1E antag: antagonists of human 5-HT1E serotonin receptor | 65,000 tested, 0.99% active | AID 571 | inhibition, % at 6 µM | P28566 | CHO 5-HT1E Ga15 NFAT-bla reporter, FRET, antagonist;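 active = inhibition above a set limit, the mean inhibition across every tested compound plus 3 SD, cut at about 29% in these data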;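 note: signal is the 460 over 535 nm emission ratio of beta-lactamase substrate; 0% = agonist plus DMSO wells and 100% = wells without agonist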
HTR1A agonist: activates the human 5-HT1a serotonin receptor; P08908; CHO 5-HT1a Ga15 NFAT-bla reporter, FRET ratio; 0% basal, 100% maximal reference agonist; activation, % at 10 µM; 65,000 tested, 0.56% active; AID 567;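 active = activation above the screen-wide mean activation plus 3 SD, cut at about 19% in these data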;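 note: 0% = DMSO wells and 100% = 5-CT at EC100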
* marks the source's active call; other numbers are inactive results; · = no result shown.

SMILES	S1P3 agonist	5HT1a antag	S1P1 ag pot	HTR1E agonist	5HT1E antag	HTR1A agonist
Cc1nc2cc(C(F)(F)F)ccc2n1C1CCN(Cc2nnnn2Cc2ccc3c(c2)OCO3)CC1	-0.1	9.3	16.4	0.3	37.5*	-0.1
Nc1c(C(=O)NC2CCCC2)c2nc3ccccc3nc2n1CC1CCCO1 (stereo unspecified)	8.2*	-10.3	-112.3	7.0	-8.2	28.1*
CCCCc1nc2ccccc2c(=O)n1-c1ccc(O)cc1	-0.2	-2.1	-13.6	0.1	-4.9	1.4
CC1(C)COC(Nc2ccc(Cl)cc2)=N1	0.2	-3.6	·	0.7	-7.4	1.2
Clc1ccc2c(N3CCNCC3)ccnc2c1	0.2	10.7	5.6	12.2*	8.9	-1.5
Cc1n[nH]c(C)c1CCN	0.1	6.6	-0.6	-0.6	6.1	-1.7
COc1ccc(Cn2c(N)c(C(=O)NCc3ccco3)c3nc4ccccc4nc32)cc1OC	3.7	32.8	-125.2	1.5	18.8	3.4
CC(C)n1nnnc1CN1CCN(C)CC1	0.0	-17.4	7.9	-0.7	2.2	0.4
CC(N=Cc1c(O)[nH]c(=O)[nH]c1=O)c1ccccc1 (stereo unspecified)	-0.3	-13.1	-8.4	0.0	-1.4	-4.3
CNCCc1nc(N)n[nH]1	-2.7	·	-7.6	-0.1	-2.1	0.3
CC1(C)CC(=O)C=C(NCCN2CCN(C(=O)Cc3ccc(Cl)cc3)CC2)C1	-0.2	-2.0	7.8	0.5	-0.1	0.1
CCOC(=O)c1cc2c(cn1)[nH]c1ccccc12	-4.0	·	11.0	-0.7	32.3*	2.2
Nc1nnc(CCN2CCCCC2)s1	-0.5	-4.1	3.7	-0.2	8.2	-4.9
CC(=O)c1cccc(OCC(O)CN2CC=C(c3ccccc3)CC2)c1 (stereo unspecified)	-0.8	65.4*	-4.4	-0.8	11.3	4.7
CC[C@@H](CO)NC(=O)[C@@H]1C=C2c3cccc4c3c(cn4C)C[C@H]2N(C)C1	-3.1	·	-19.2	95.1*	-6.5	52.9*
COc1ccc(-n2c(O)c(C(C)=NCCN3CCNCC3)c(=O)[nH]c2=O)cc1	-0.6	3.4	-8.3	-0.8	-7.4	2.1
Nc1c(C(=O)NCc2ccco2)c2nc3ccccc3nc2n1CCN1CCCCC1	11.4*	·	-123.4	0.5	-23.1	5.8
Cc1ccc2c(c1)[C@@H]1CN(C)CC[C@@H]1N2C(=O)Nc1cccc(C(F)(F)F)c1	-4.6	·	8.1	0.1	0.7	-0.3
COc1ccc(Cc2nccc3cc(OC)c(OC)cc23)cc1OC	2.3	·	7.8	0.1	41.3*	-2.6
CC(C)OC(=O)c1c(N)n(Cc2ccco2)c2nc3ccccc3nc12	-3.7	·	-31.8	0.1	28.8*	6.1
COc1ccc(C(=O)CN2CCOCC2)cc1F	-3.8	·	9.7	0.7	1.2	3.1
CCCCNC(=O)c1c(N)n(CCCOC)c2nc3ccccc3nc12	·	18.3	·	3.7	20.2	16.7
C=Cn1ccnc1P(=S)(c1ccn(C)c1)c1nccn1C=C	·	-8.0	·	-0.6	-7.2	0.7
CN(C)c1nc(OCCNC(=O)COc2ccc(Cl)cc2Cl)nc(N2CCCCC2)n1	-0.4	-3.3	·	0.5	101.6*	-1.0
Cc1cc(C)c(C(=O)CN2CCOCC2)c(C)c1	0.4	3.3	-5.4	0.5	-0.4	-3.0
SMILES	S1P3 agonist	5HT1a antag	S1P1 ag pot	HTR1E agonist	5HT1E antag	HTR1A agonist
c1cc2n(c1)-c1c(ccc3c1OCO3)CNC2c1ccc2c(c1)OCO2 (stereo unspecified)	-0.4	35.8	24.8	-0.1	10.6	0.3
CCn1c(O)c(C=NCCc2c[nH]c3ccccc23)c(=O)[nH]c1=O	-1.2	11.9	-6.6	16.7*	5.0	0.1
CNCC(O)c1cccc(OC(=O)c2ccccc2C)c1 (stereo unspecified)	-0.7	0.2	-3.1	9.4*	-3.2	3.3
Oc1ccc(C2NCc3ccccc3-n3cccc32)cc1Cl (stereo unspecified)	0.4	-7.4	94.4*	0.6	5.9	1.6
Cc1nc2cc(C(F)(F)F)ccc2n1C1CCN(Cc2nnnn2Cc2cccs2)CC1	·	-14.3	·	-0.7	9.4	-0.9
COc1ccc(C(=O)N2CCOCC2)cc1S(=O)(=O)N1CCC(C)CC1	-0.1	-7.6	·	0.2	-1.5	40.2*
CCN1CC=C(c2c[nH]c3ccccc23)CC1	-1.0	-0.7	15.0	99.5*	-4.6	-0.9
COc1cc(CN2CCN(c3cc(C)ccc3C)CC2)ccc1O	-0.7	28.2	·	7.0	16.8	-0.5
COCCOC(=O)c1c(N)n(Cc2ccco2)c2nc3ccccc3nc12	-2.8	·	-25.1	-0.3	11.1	2.2
CN(C=O)CP(=O)(O)CN(C)C=O	0.7	-23.1	-7.2	0.0	-6.0	0.1
CCCNC(=O)c1c(N)n(Cc2ccc3c(c2)OCO3)c2nc3ccccc3nc12	18.4	-8.2	-45.8	5.5	-2.3	36.3*
Cc1ccc2c(c1)C1CN(C)CCC1N2C(=O)c1ccc(Br)o1 (stereo unspecified)	·	59.6*	·	-0.3	-5.5	-3.0
COc1ccccc1N1CCN(Cc2ccc(Br)s2)CC1	-0.9	44.2*	-23.1	4.6	-4.1	-1.8
CC12CN3C(O)C(C)(C1)CC(C)(C2)C3O (stereo unspecified)	0.1	6.7	-0.8	-1.2	10.7	-4.2
CC(C)OCCCNC(=O)c1c(N)n(Cc2cccs2)c2nc3ccccc3nc12	12.1*	-24.5	-243.9	10.7*	-10.9	41.1*
O=P(c1ccccc1)(c1ccccc1)N1CCCCC1	-3.4	·	-6.8	-1.2	5.2	3.2
CN1C[C@H](CNC(=O)OCc2ccccc2)C[C@@H]2c3cccc4c3c(cn4C)C[C@H]21	50.2	·	-8.2	21.5*	9.3	85.4*
O=P(O)(O)Cc1ccccc1OP(=O)(c1ccccc1)c1ccccc1	0.7	2.3	-12.1	0.2	-2.7	1.1
CN1CCN(c2nccc3c2ncn3C)CC1	-0.9	0.6	-24.6	9.8*	-5.6	-2.0
O=C(NC[P+](=O)O)OCc1ccccc1	1.0	-3.8	-18.2	0.8	-1.7	-2.7
Cc1[nH]c2c(C(F)(F)F)cccc2c1CCN	-0.5	6.7	16.4	66.7*	21.6	-1.1
COc1ccc(C2NCc3ccc4c(c3-n3cccc32)OCO4)cc1O (stereo unspecified)	-0.6	64.9*	8.8	-0.1	30.6*	-0.9
CCn1nc(-c2ccccc2)nc2c(=O)n(C)c(=O)nc1-2	-1.6	85.2*	73.3*	2.1	100.6*	8.5

Bioassay records from PubChem.
